{"source": "paper PMC3823688", "about": "(Journal of medicinal chemistry, 2013)", "key": {"ANT(4')": {"biological_target": "ANT(4') (Staphylococcus aureus, UniProt P05057)", "sequence (P05057 whole entry)": "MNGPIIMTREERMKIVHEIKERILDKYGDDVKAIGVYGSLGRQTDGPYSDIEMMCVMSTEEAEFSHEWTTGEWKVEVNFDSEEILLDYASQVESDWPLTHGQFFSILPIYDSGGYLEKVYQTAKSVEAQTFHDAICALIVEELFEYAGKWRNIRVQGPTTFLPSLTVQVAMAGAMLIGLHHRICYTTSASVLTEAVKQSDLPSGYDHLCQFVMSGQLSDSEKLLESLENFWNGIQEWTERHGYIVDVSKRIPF", "assay": "nucleotidylation of compounds by ANT", "assay_type": "biochemical, S. aureus", "conditions": "initial rate normalized to 1 = 100%; 100 µM compound"}, "tested bacterial strains": {"tested_on": "tested bacterial strains", "assay": "organism not typed", "assay_type": "cell-based"}, "[1]": {"tested_on": "E. coli S30 extracts (E. coli ribosomes)", "assay": "in vitro prokaryotic translation assay", "assay_type": "biochemical"}, "AAC(6')/APH(2\")": {"biological_target": "AAC(6')/APH(2\") (Staphylococcus aureus, UniProt P0A0C1)", "sequence (P0A0C1 whole entry)": "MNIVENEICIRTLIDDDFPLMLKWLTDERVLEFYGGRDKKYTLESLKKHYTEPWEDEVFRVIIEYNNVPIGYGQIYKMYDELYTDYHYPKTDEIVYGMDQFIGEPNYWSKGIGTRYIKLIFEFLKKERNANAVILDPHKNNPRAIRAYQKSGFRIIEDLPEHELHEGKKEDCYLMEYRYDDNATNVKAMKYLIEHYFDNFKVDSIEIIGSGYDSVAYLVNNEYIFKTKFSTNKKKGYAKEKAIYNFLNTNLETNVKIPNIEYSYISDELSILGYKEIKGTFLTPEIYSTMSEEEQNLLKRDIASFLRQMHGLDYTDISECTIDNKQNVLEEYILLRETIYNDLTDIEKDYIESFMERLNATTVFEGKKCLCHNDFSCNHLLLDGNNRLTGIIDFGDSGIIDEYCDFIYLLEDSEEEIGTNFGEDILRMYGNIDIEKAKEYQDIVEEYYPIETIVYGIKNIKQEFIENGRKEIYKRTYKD", "assay": "acetylation of compounds by AAC", "assay_type": "biochemical", "conditions": "for relative activity of AAC(6')/APH(2\") (acetyltransferase) on compound: initial rate normalized to 1 = 100%, 100 µM compound; for times less prone to deactivation by AAC(6')/APH(2\") than 1: relative to 1, stated jointly for both AAC(6') enzymes", "in_short": "(§1)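 Acetyltransferase activity followed at 412 nm by Ellman's method, with CoASH release coupled to DTNB (2 mM), at 25 °C. Mix: test compound 100 µM, AcCoA 150 µM, enzyme 0.5 µM. Buffer: 50 mM MES pH 6.6 for AAC(6')/APH(2\"), 50 mM Tris pH 7.5 for AAC(6')-Ib'. Read every 30 s for 1 h. Initial rates from first 2–5 min, normalized to parent aminoglycoside; triplicate.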"}, "AAC(6')-Ib'": {"tested_on": "AAC(6')-Ib'", "assay": "acetylation of compounds by AAC", "assay_type": "biochemical", "conditions": "for relative activity of AAC(6')-Ib' on compound: initial rate normalized to 1 = 100%, 100 µM compound; for times less prone to deactivation by AAC(6')-Ib' than 1: relative to 1, stated jointly for both AAC(6') enzymes", "in_short": "as §1"}, "Tetrahymena ribozyme": {"tested_on": "Tetrahymena ribozyme", "conditions": "compared to parent antibiotic 1; cited from earlier work"}, "[2]": {"biological_target": "chloramphenicol nitroreductase (CNR) (Haemophilus influenzae, UniProt Q57431)", "sequence (Q57431 whole entry)": "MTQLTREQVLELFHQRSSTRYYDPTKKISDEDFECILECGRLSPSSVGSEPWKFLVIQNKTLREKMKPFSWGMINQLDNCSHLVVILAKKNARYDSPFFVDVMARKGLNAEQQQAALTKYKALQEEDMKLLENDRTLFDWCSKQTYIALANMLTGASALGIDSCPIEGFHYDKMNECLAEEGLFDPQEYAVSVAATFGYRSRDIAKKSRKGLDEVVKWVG", "assay": "reduction of compounds by CNR", "assay_type": "biochemical, H. influenzae", "conditions": "for relative activity of CNR on compound: initial rate normalized to 3 = 100%, 100 µM compound"}, "[3]": {"biological_target": "chloramphenicol phosphotransferase (CPT) (Streptomyces venezuelae, UniProt Q56148)", "sequence (Q56148 5-178)": "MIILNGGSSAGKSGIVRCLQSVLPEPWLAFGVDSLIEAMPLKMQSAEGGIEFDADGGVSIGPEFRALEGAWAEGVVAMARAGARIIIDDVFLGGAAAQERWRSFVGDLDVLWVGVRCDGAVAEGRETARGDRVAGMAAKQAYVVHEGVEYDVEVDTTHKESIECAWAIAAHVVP", "assay": "phosphorylation of compounds by CPT", "assay_type": "biochemical", "conditions": "compared to 3"}, "S. aureus ATCC 29213": {"tested_on": "S. aureus ATCC 29213", "assay": "MIC determination by double-dilution", "assay_type": "cell-based, Staphylococcus aureus"}}, "note": "Read-outs that look alike come from different tables or passages of the source.", "data": [{"smiles": "NC[C@H]1O[C@H](O[C@H]2[C@H](O)[C@@H](O[C@H]3O[C@H](CO)[C@@H](O)[C@H](N)[C@H]3O)[C@H](N)C[C@@H]2N)[C@H](N)C[C@@H]1O", "note": "[Compound 1, tobramycin, reference compound]", "values": [{"measurement": "relative activity of ANT(4') on compound", "setting": "ANT(4')", "value": 100, "unit": "%"}]}, {"smiles": "NC[C@H]1O[C@H](O[C@H]2[C@H](O)[C@@H](O[C@@H]3O[C@H](CSCCOCCS)[C@@H](O)[C@H](N)[C@H]3O)[C@H](N)C[C@@H]2N)[C@H](N)C[C@@H]1O", "note": "[Compound 6]", "values": [{"measurement": "relative activity of ANT(4') on compound", "setting": "ANT(4')", "value": 49, "unit": "%"}]}, {"smiles": "CCC[C@@H]1C[C@@H](C(=O)N[C@H]([C@H]2O[C@H](SC)[C@H](O)[C@@H](O)[C@H]2O)[C@@H](C)SCCOCCS)N(C)C1", "note": "[Compound 9]", "values": [{"measurement": "MIC", "setting": "tested bacterial strains; read-out: MIC values against seven of the tested strains", "value": "1.2 to 9.4", "unit": "µg/mL"}, {"measurement": "IC50 fold higher than that of parent antibiotic 2, in vitro translation", "setting": "[1]; relative to 2, less potent", "value": "at least 5 fold"}]}, {"smiles": "CCC[C@@H]1C[C@@H](C(=O)NC([C@H]2O[C@H](SC)[C@H](O)[C@@H](O)[C@H]2O)[C@@H](C)SCCOCCSSCCOCCS[C@H](C)C(NC(=O)[C@@H]2C[C@@H](CCC)CN2C)[C@H]2O[C@H](SC)[C@H](O)[C@@H](O)[C@H]2O)N(C)C1", "note": "(stereo partly shown) [Compound 10]", "values": [{"measurement": "MIC", "setting": "tested bacterial strains; read-out: MICs against eight of the tested bacterial strains", "value": "0.6 to 9.4", "unit": "µg/mL"}]}, {"smiles": "O=C(CSCCOCCS)N[C@H](CO)[C@H](O)c1ccc([N+](=O)[O-])cc1", "note": "[Compound 13]", "values": [{"measurement": "fold less potent than parent antibiotic 3 in in vitro translation", "setting": "[1]; relative to 3", "value": "~8", "unit": "fold"}]}, {"smiles": "NC[C@H]1O[C@H](O[C@H]2[C@H](O)[C@@H](O[C@@H]3O[C@H](CSCCOCCSSCCOCCSC[C@H]4O[C@@H](O[C@@H]5[C@@H](O)[C@H](O[C@H]6O[C@H](CN)[C@@H](O)C[C@H]6N)[C@@H](N)C[C@H]5N)[C@H](O)[C@@H](N)[C@@H]4O)[C@@H](O)[C@H](N)[C@H]3O)[C@H](N)C[C@@H]2N)[C@H](N)C[C@@H]1O", "note": "[Compound 16]", "values": [{"measurement": "relative activity of AAC(6')/APH(2\") (acetyltransferase) on compound", "setting": "AAC(6')/APH(2\")", "value": 34, "unit": "%"}, {"measurement": "times less prone to deactivation by AAC(6')/APH(2\") than 1", "setting": "AAC(6')/APH(2\")", "value": "2.5–5 times"}, {"measurement": "relative activity of AAC(6')-Ib' on compound", "setting": "AAC(6')-Ib'", "value": 39, "unit": "%"}, {"measurement": "times less prone to deactivation by AAC(6')-Ib' than 1", "setting": "AAC(6')-Ib'", "value": "2.5–5 times"}, {"measurement": "inhibition of the activity of the Tetrahymena ribozyme (in words)", "setting": "Tetrahymena ribozyme", "value": "significantly better inhibitor"}]}, {"smiles": "CCC[C@@H]1C[C@@H](C(=O)NC([C@H]2O[C@H](SC)[C@H](O)[C@@H](O)[C@H]2O)[C@@H](C)SCCOCCSSCCOCCSC[C@H]2O[C@@H](O[C@@H]3[C@@H](O)[C@H](O[C@H]4O[C@H](CN)[C@@H](O)C[C@H]4N)[C@@H](N)C[C@H]3N)[C@H](O)[C@@H](N)[C@@H]2O)N(C)C1", "note": "(stereo partly shown) [Compound 18]", "values": [{"measurement": "relative activity of AAC(6')/APH(2\") (acetyltransferase) on compound", "setting": "AAC(6')/APH(2\")", "value": 31, "unit": "%"}, {"measurement": "times less prone to deactivation by AAC(6')/APH(2\") than 1", "setting": "AAC(6')/APH(2\")", "value": "2.5–5 times"}, {"measurement": "relative activity of AAC(6')-Ib' on compound", "setting": "AAC(6')-Ib'", "value": 20, "unit": "%"}, {"measurement": "times less prone to deactivation by AAC(6')-Ib' than 1", "setting": "AAC(6')-Ib'", "value": "2.5–5 times"}]}, {"smiles": "NC[C@H]1O[C@H](O[C@H]2[C@H](O)[C@@H](O[C@@H]3O[C@H](CSCCOCCSCC(=O)N[C@H](CO)[C@H](O)c4ccc([N+](=O)[O-])cc4)[C@@H](O)[C@H](N)[C@H]3O)[C@H](N)C[C@@H]2N)[C@H](N)C[C@@H]1O", "note": "[Compound 20]", "values": [{"measurement": "relative activity of AAC(6')-Ib' on compound", "setting": "AAC(6')-Ib'", "value": 37, "unit": "%"}]}, {"smiles": "NC[C@H]1O[C@H](O[C@H]2[C@H](O)[C@@H](O[C@@H]3O[C@H](CSCCOCCSSCCOCCSCC(=O)N[C@H](CO)[C@H](O)c4ccc([N+](=O)[O-])cc4)[C@@H](O)[C@H](N)[C@H]3O)[C@H](N)C[C@@H]2N)[C@H](N)C[C@@H]1O", "note": "[Compound 22]", "values": [{"measurement": "relative activity of CNR on compound", "setting": "[2]", "value": 117, "unit": "%"}, {"measurement": "relative activity of AAC(6')/APH(2\") (acetyltransferase) on compound", "setting": "AAC(6')/APH(2\")", "value": 34, "unit": "%"}, {"measurement": "relative activity of AAC(6')-Ib' on compound", "setting": "AAC(6')-Ib'", "value": 31, "unit": "%"}]}, {"smiles": "CCC[C@@H]1C[C@@H](C(=O)NC([C@H]2O[C@H](SC)[C@H](O)[C@@H](O)[C@H]2O)[C@@H](C)SCCOCCSCC(=O)N[C@H](CO)[C@H](O)c2ccc([N+](=O)[O-])cc2)N(C)C1", "note": "(stereo partly shown) [Compound 23]", "values": [{"measurement": "relative activity of CNR on compound", "setting": "[2]", "value": 133, "unit": "%"}]}, {"smiles": "CCC[C@@H]1C[C@@H](C(=O)NC([C@H]2O[C@H](SC)[C@H](O)[C@@H](O)[C@H]2O)[C@@H](C)SCCOCCSSCCOCCSCC(=O)N[C@@H](CO)[C@H](O)c2ccc([N+](=O)[O-])cc2)N(C)C1", "note": "(stereo partly shown) [Compound 24]", "values": [{"measurement": "relative activity of CNR on compound", "setting": "[2]", "value": 174, "unit": "%"}]}, {"smiles": "O=C(CSCCOCCSCC(=O)N[C@H](CO)[C@H](O)c1ccc([N+](=O)[O-])cc1)N[C@H](CO)[C@H](O)c1ccc([N+](=O)[O-])cc1", "note": "[Compound 25]", "values": [{"measurement": "substrate quality for CNR (in words)", "setting": "[2]; compared to 3", "value": "poor substrate"}, {"measurement": "substrate quality for CPT (in words)", "setting": "[3]", "value": "poor substrate"}]}, {"smiles": "O=C(CSCCOCCSSCCOCCSCC(=O)N[C@H](CO)[C@H](O)c1ccc([N+](=O)[O-])cc1)N[C@H](CO)[C@H](O)c1ccc([N+](=O)[O-])cc1", "note": "[Compound 26]", "values": [{"measurement": "fold more potent than 3 (MIC)", "setting": "S. aureus ATCC 29213", "value": "approximately 16 fold"}, {"measurement": "relative activity of CNR on compound", "setting": "[2]", "value": 220, "unit": "%"}]}]}
